Source: PubChem (Johns Hopkins Ion Channel Center)
Most compounds without a hit are left out; they make up all but 2.9% or so of the library.
TRPC4 inh – inhibitors of mouse TRPC4 channel, primary screen, Fluo4 calcium, HEK293 TRPC4beta/mu-opioid cells | DAMGO-evoked Fluo4 calcium flux; hits give low values | B-score at 10 µM | Short transient receptor potential channel 4 (Mus musculus), Q9QUQ5 | 0.39% of 300,000 active;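 active = B-score over 3 SD under the library average, no early fluorescence shift, positive overall ratio signal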
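Assay system – HEK293 line stably carrying TRPC4beta and mu-opioid receptor · Doses – single dose · Detection – Fluo4 calcium-dye fluorescence, kinetic read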
TRPC4 act – activators of mouse TRPC4 channel, primary screen, Fluo4 calcium, HEK293 TRPC4beta/mu-opioid cells. Short transient receptor potential channel 4 (Mus musculus), Q9QUQ5. Fluo4 calcium fluorescence; hits give high values. B-score at 10 µM. 0.49% of 310,000 active;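 active = B-score above 5 SD of library B-scores, and initial fluorescence ratio not above library mean plus 5 SD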;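 note: positive B-score marks a calcium rise read as TRPC4 activation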
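Assay system: HEK293 cells stably co-expressing mouse TRPC4beta and mu-opioid receptor / Timing: Fluo4 dye loading 45 min at room temperature, 110 s recording / Signal: Fluo4 calcium-sensitive dye fluorescence, kinetic, 1 Hz baseline / Read-out: integrated baseline-normalised fluorescence ratio, converted to per-well B score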
TRPC4 potent – positive allosteric modulators of TRPC4, primary screen, cell-based, mouse TRPC4beta, HEK293 mu-opioid, Fluo-4 calcium. Short transient receptor potential channel 4 (Mus musculus), Q9QUQ5. B-score at 10 µM. 0.42% of 310,000 active. DAMGO EC20, Fluo-4 Ca2+ flux; hits give high values;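 active = B-score of calcium response area above 5 SD of library B-scores, with initial fluorescence ratio within 5 SD of library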
Kir21 block – inhibitors of mouse Kir2.1 inward-rectifier potassium channel; Inward rectifier potassium channel 2 (Mus musculus), P35561; HEK293-Kir2.1, FluxOR thallium flux fluorescence; hits give low values; B-score at 10 µM; 0.85% of 310,000 active; AID 1672, 2009;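 active = fluorescence ratio B-score at or below minus 3 SD of library scores, with starting-brightness B-score within 2 SD, cut at about -4.2 in these data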;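 note: channel flux triggered by added potassium and thallium sulfate stimulus; B-score of peak minus minimum fluorescence over baseline after thallium stimulus; more negative B-score means stronger Kir2.1 block with less thallium influx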
TRPC6 inh – mouse TRPC6 channel inhibitors, primary screen, cell-based, HEK293, membrane potential dye; 1.1% of 310,000 active; Short transient receptor potential channel 6 (Mus musculus), Q61143; AID 2553, 2010; ACh-evoked depolarization; hits give low values; B-score at 10 µM;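 active = B-score under library mean minus 3 SD, initial fluorescence not abnormally high, positive integrated signal ratio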;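 note: B-score derived from integrated fluorescence ratio over the kinetic read; more negative B-score means stronger inhibition of depolarization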
Target sequence (Q61143 whole entry, looked up): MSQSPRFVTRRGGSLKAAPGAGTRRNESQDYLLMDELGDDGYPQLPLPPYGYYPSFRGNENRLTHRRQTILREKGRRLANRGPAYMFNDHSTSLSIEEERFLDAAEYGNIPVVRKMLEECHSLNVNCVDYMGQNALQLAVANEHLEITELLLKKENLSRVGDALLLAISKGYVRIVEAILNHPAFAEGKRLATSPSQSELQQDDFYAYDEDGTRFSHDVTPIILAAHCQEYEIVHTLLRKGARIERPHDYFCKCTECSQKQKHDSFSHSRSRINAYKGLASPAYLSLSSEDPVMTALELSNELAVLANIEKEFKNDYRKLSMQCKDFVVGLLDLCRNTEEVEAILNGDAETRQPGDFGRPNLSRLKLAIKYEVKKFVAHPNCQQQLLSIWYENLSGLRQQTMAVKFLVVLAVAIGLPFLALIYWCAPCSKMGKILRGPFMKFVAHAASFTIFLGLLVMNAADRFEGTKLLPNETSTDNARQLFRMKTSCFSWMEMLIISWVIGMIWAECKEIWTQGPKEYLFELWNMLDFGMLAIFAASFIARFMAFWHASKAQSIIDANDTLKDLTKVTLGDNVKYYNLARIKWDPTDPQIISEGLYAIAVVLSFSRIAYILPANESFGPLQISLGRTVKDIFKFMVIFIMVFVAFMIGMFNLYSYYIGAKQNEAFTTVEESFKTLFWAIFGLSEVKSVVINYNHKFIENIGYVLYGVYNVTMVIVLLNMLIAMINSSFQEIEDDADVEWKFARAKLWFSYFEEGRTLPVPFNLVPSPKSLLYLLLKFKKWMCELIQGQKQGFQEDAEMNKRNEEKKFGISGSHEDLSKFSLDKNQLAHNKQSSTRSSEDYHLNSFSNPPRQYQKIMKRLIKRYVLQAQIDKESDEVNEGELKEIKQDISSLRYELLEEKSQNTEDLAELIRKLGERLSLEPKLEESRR
TRPC6 activator – mouse TRPC6 channel activators, primary screen, cell-based, HEK293, membrane potential dye. Short transient receptor potential channel 6 (Mus musculus), Q61143. HEK293-TRPC6 membrane potential dye fluorescence; hits give high values. B-score at 10 µM. 0.13% of 310,000 active. AID 2550, 2010;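 active = B-score of the integrated fluorescence ratio above library mean plus 3 SD, and starting fluorescence ratio within library mean plus 5 SD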;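 note: higher score means more depolarization so channel activation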
Of the large screens only hits and unclear results are named; the others gave an inactive call.

CN1CCN(CCCNC(=O)CN2C(=O)COc3ccccc32)CC1	TRPC4 inh -6
Cc1ccc2cc(C#N)c(N3CCCC3)nc2c1C	none
COc1ccc(C(CNC(=O)CN2C(=O)NC3(CCCC3)C2=O)N(C)C)cc1 (stereo not given)	TRPC4 act 134
Cc1noc(C(=O)N2CC3(C)CC2CC(C)(C)C3)c1Cl (stereo not given)	none
CCC(=O)N1CCN(c2ccccc2NC(=O)COc2ccc(C(C)C)cc2)CC1	TRPC4 potent 11
CCCc1c(-c2ccc(O)cc2)nn(-c2ccc(O)cc2)c1-c1ccc(O)cc1	TRPC4 potent 27
Cc1ccccc1C(=NCCCN(C)C)c1ccccc1C	none
C=CCOc1ccc(/C=C2\SC(=S)N(NS(=O)(=O)c3ccc(C)cc3)C2=O)cc1	TRPC4 potent 12
COc1cc(OCc2ccccc2)c(C(=O)/C=C/c2ccc3c(c2)OCO3)c(OC)c1OC	none
COc1ccc(Cc2nc3ccc(C(=O)N(C)C(C)c4ccon4)cc3o2)cc1 (stereo not given)	none
CC(C)Cc1nc(N2CCN(C(=O)c3ccccc3)CC2)c(C#N)c2c1CCC2	TRPC4 potent 13
O=C(c1ccccc1)N1CCN(Cc2c[nH]c3ccccc23)CC1	none
COc1ccc(C(CCNCc2ccc(OC(C)C)cc2)c2ccccc2OC)cc1 (stereo not given)	Kir21 block -9.9
CCCCCCCN1C(Nc2ccccc2)=NC[C@@H]1CC(C)C	Kir21 block -4.9
CCOC(=O)C1(CCOc2ccccc2)CCN(Cc2cccs2)CC1	TRPC4 inh -5, Kir21 block -5
CCN1CCN(C(=O)N(CC(=O)Nc2ccc(C(N)=O)cc2)S(=O)(=O)c2ccc(C)cc2)CC1	TRPC4 inh -6
CC1CN(C(=O)C(C)Sc2nc3ccccc3s2)CC(C)O1 (stereo not given)	none
Cc1ccc(OCc2cc(C(=O)N(C)CCc3ccccn3)no2)cn1	TRPC4 act 81
C#CCNC(=O)C1=C[C@@H](C(C)(C)C)C[C@@H](OCc2ccc(CO)cc2)O1	none
COC(=O)C/C(C)=N/Nc1ccc(S(=O)(=O)N2CCCC2)cc1[N+](=O)[O-]	none
COc1ccc(CNCC(O)(c2ccc(Cl)cc2)c2ccc(Cl)cc2)cc1	none
CN(C)S(=O)(=O)N1CCC(CCCC2CCN(S(=O)(=O)N(C)C)CC2)CC1	TRPC4 potent 23
O=C(C[n+]1cc(-c2ccc(Cl)c(Cl)c2)n2c1CCC2)N1c2ccccc2Sc2ccccc21	TRPC4 inh -6
COc1cc(NS(=O)(=O)c2ccc(NC(=O)CCC(=O)O)cc2)nc(OC)n1	TRPC4 potent 10
CC(Sc1nc2ccccc2s1)C(=O)N(C)Cc1ccccc1 (stereo not given)	Kir21 block -4.2
CC(=O)N1CCN(c2nc(CC(C)C)c3c(c2C#N)CCC3)CC1	none
Cc1cc(Cl)c(OCCOCCN2CCCC(C)C2)c(Br)c1 (stereo not given)	Kir21 block -4.3
COc1ccc(OC)c(NC(=O)COC(=O)Cc2ccc(Br)cc2)c1	none
Cc1ccc(NC(=O)N2CCCN(Cc3ccc(F)cc3)C2)cc1C	Kir21 block -5.4
CCCn1c(N)c(NCCN2CCOCC2)c(=O)n(CC(=O)NCc2ccccc2)c1=O	none
CC1CCCCC1NC(=O)CSc1nnc(COc2ccc(Cl)cc2)o1 (stereo not given)	none
COc1cccc(CN2CCC(C(=O)Nc3ccc(Oc4cccnc4)cc3)CC2)c1	none
CCN(Cc1ccccc1)S(=O)(=O)c1ccc(C(=O)N(CCCN(C)C)c2nc3c(C)c(C)ccc3s2)cc1	Kir21 block -4.5
CCCCCCNc1nc(Cl)nc(NC(C)(C)CO)n1	none
CCN1CCCC1CNCc1ccc(Cl)cc1Cl (stereo not given)	TRPC4 potent 29
CC(C)(C)NC(=O)NC(=O)COC(=O)c1cc[n+]([O-])cc1	none
CCCCN(C(=O)CCSc1ccc(F)cc1)c1c(N)n(Cc2ccccc2)c(=O)[nH]c1=O	none
CC(C)n1c(=S)[nH]c2cc(Cl)ccc21	none
CCn1c(N2CCN(CC(=O)Nc3cccc(C)c3C)CC2)nc2ccccc21	TRPC4 act 147
Cc1nc2scc(C)n2c(=O)c1S(=O)(=O)Nc1ccc(N2CCOCC2)cc1	none
Cc1cc(Nc2ccc3c(c2)OCCO3)c2cccc(C)c2n1	none
CC(C)c1nc2n[nH]c(N)c2c2c1CCCC2	Kir21 block -6.8
C=CCn1c(=N)n(CC(=O)OC)c2ccccc21	none
NCCc1nc(-c2ccccc2)cs1	TRPC4 act 116
CCCN(CCC)CCCNC(=O)CCNS(=O)(=O)c1ccc(Br)cc1	TRPC4 act 76
O=S(=O)(c1ccc(Cl)cc1Br)N1CCCCC1	TRPC4 potent 17
O=C(C1=C(O)C(=O)N(CCOCCO)C1c1cccc([N+](=O)[O-])c1)c1cccs1 (stereo not given)	none
O=C(NC1CCN(Cc2ccccc2)CC1)c1ccccc1	none
N#Cc1c2ccc(OCC(=O)NCc3ccco3)cc2n2ccccc12	none
CC1(C)CC2CC(C)(CN2CC(O)COc2ccccc2)C1 (stereo not given)	TRPC4 inh -9
COC(=O)/C=C/c1oc2ccccc2c1C	none
O=C(NC(Nc1nc2ccc([N+](=O)[O-])cc2s1)(C(F)(F)F)C(F)(F)F)c1ccccc1Cl	Kir21 block -5, TRPC6 inh -6.9, TRPC6 activator 14
CCNC(=S)N(Cc1cc2cc(C)ccc2[nH]c1=O)C1CCCC1	TRPC4 potent 12
CCN1CCN(c2cc(C)c3cc(NC(=O)CCC(=O)N4CCN(c5ccccc5)CC4)ccc3n2)CC1	none
Cc1ccc(S(=O)(=O)NCCSc2nnnn2-c2cc(C)ccc2C)cc1	none
Cc1cccc(CSc2nnc(CCNC(=O)OC(C)(C)C)o2)c1	Kir21 block -6.75
CC1CC(C)CN(CCOc2ccccc2-c2ccccc2)C1 (stereo not given)	Kir21 block -6.3
CCCC/C(C)=N/NC(=O)Nc1ccccc1	TRPC4 act 74
Brc1ccccc1OCCNCc1ccccc1	none
CCOC(=O)N1CCC(N2Cc3cccc(C(=O)Nc4ccc(N(CC)CC)cc4C)c3C2=O)CC1	none
CC(C)(C)OC(=O)NCCc1nnc(SCc2c(Cl)cccc2Cl)o1	none
CN(C)CCCN(C(=O)c1ccc(S(=O)(=O)N(C)C)cc1)c1nc2ccc(F)cc2s1	TRPC4 inh -5, TRPC4 act 49
Cc1nc(CN(C)C(=O)CC2C(=O)NCCN2Cc2ccc(-c3ccccc3)cc2)cs1 (stereo not given)	none
CC(OC(=O)/C=C/c1ccc2ccccc2n1)C(=O)Nc1ccc(S(N)(=O)=O)cc1 (stereo not given)	none
CN(Cc1ccccc1)CC(O)COc1ccc(CNCc2ccc(Cl)s2)cc1 (stereo not given)	Kir21 block -12
CN(CCN1CCOCC1)C(=O)CC1C(=O)NCCN1Cc1ccccc1C(F)(F)F (stereo not given)	none
O=C(O)Cc1ccc(S(=O)(=O)Nc2ccccc2C(=O)O)cc1	none
